Screening data: PubChem, several laboratories
Most compounds without a hit are left out; they make up all but 4.7% or so of the library.
MPTP inh: mitochondrial permeability transition pore inhibitors, primary screen, biochemical, isolated mouse mitochondria, absorbance | Ca2+ swelling absorbance, 30 min | inhibition, % at 10 µM | 360,000 compounds, 1.4% hits | AID 602449, 2012;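 active means inhibition of 50% or more, scaled per plate between neutral and stimulator controls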;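 further: 0% = DMSO wells given calcium and 100% = 1 mM EGTA wells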
NR3A LBD binder: binders of NR3A ligand-binding domain, primary screen, biophysical, differential scanning fluorimetry, uHTS; Glutamate receptor ionotropic, NMDA 3A (GRIN3A) ligand-binding domain; NR3A LBD differential scanning fluorimetry, Tm shift; 0% = protein alone, 100% = glycine-bound protein; Tm shift relative to glycine control, % at 25 µM; 340,000 compounds, 2.5% hits; AID 1259313, 2017;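 active means melting temperature shift of at least 10% of the positive control shift, at one fixed dose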
SKN-1 block: suppressors of acrylamide-induced Pgst-4::GFP reporter in worms, primary screen, SKN-1 inhibitor project, whole organism, uHTS, GFP/RFP fluorescence ratio, strain VP596; 360,000 compounds, 0.49% hits; C. elegans VP596 Pgst-4::GFP/RFP ratio, 24 h; AID 624304, 2012; inhibition, % at 21.8 µM;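 active means interference check ratio from 0.5 to 1.5 plus GFP to RFP signal ratio inhibition reaching or exceeding a fixed threshold, cut at about 30% in these data, passing the limit was not always enough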
MT1-MMP act inh: blockers of MT1-MMP proenzyme processing, primary screen, HT1080 RFP-PRO-GFP cells, GFP/RFP fluorescence; Matrix metalloproteinase-14 (Homo sapiens), P50281; GFP/RFP ratio fluorescence, overnight; percent of plate control window, DMSO zero; GFP/RFP ratio change, % at 20 µM; 360,000 compounds, 0.061% hits; AID 651647, 2012;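 active means GFP/RFP ratio change of at least 30% with cell ATP level not reduced by more than half and red fluorescence within 50% of control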
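Assay system: HT1080 RFP-PRO-GFP cells | Dosing: 20 µM single dose, 1% DMSO | Incubation: Cells overnight before dosing, compound overnight, 37 °C, 5% CO2 | Evaluation: GFP/RFP fluorescence ratio | Control set: DMSO-only wells and HT1080 RFP-L50D-GFP cell wells as references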
ADAM10 inh: human ADAM10 inhibitors, primary screen, biochemical, QFRET, HTS | Disintegrin and metalloproteinase domain-containing protein 10 (Homo sapiens), O14672 | recombinant ADAM10, EDANS/DABCYL FRET peptide cleavage, 3 h | inhibition, % at 7 µM | 370,000 compounds, 0.62% hits | AID 720582, 2013;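 active means inhibition above a per-campaign cutoff equal to the mean of compounds falling between control-based bounds plus 3 SD, cut at about 20% in these data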;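 further: 0% = DMSO wells while the 100% control is not disclosed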
Target sequence (O14672 214-748 limits assumed): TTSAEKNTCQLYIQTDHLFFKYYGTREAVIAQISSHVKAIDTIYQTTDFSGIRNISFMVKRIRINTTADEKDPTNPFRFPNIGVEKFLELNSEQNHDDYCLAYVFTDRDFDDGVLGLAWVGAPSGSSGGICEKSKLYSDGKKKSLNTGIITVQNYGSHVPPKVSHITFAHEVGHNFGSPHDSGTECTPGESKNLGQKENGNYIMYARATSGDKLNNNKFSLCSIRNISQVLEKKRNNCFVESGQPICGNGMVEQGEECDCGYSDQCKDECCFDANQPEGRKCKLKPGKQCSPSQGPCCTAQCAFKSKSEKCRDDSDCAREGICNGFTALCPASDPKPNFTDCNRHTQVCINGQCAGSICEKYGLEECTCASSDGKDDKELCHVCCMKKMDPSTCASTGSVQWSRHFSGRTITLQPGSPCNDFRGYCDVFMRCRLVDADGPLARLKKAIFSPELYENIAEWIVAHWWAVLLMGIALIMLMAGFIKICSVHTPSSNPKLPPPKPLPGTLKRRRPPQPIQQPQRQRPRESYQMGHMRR
ADAM17 inh: ADAM17 inhibitors, primary screen, biochemical, QFRET; Disintegrin and metalloproteinase domain-containing protein 17 (Homo sapiens), P78536; recombinant ADAM17, EDANS/DABCYL FRET peptide cleavage; inhibition, % at 6.95 µM; 370,000 compounds, 0.83% hits;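 active means inhibition above the mean of compounds lying between control limits plus 3 SD, set per campaign, cut at about 8.5% in these data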;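 further: 0% = DMSO-only wells as the low control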
ADAM10 counter: ADAM10 inhibitors, counter-screen for ADAM17 exosite inhibitor project, biochemical, FRET, human ADAM10; AID 743256, 2014; 2,900 compounds, 47% hits; recombinant ADAM10, EDANS/DABCYL FRET peptide cleavage, 3 h; shares compounds with ADAM17 inh; inhibition, % at 6.95 µM;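 active means mean inhibition over the triplicate runs exceeds the activity threshold set in the earlier primary screen, cut at about 20% in these data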;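 further: 0% = DMSO wells and 100% = marimastat wells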
ADAM17 confirm: ADAM17 inhibitors, hit retest, confirmation, biochemical, QFRET peptide cleavage. shares compounds with ADAM17 inh. recombinant ADAM17, EDANS/DABCYL QFRET peptide cleavage. inhibition, % at 6.95 µM. 2,900 compounds, 65% hits;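 active means mean inhibition across replicates above the hit cutoff set in the primary screen, cut at about 8.5% in these data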;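 further: 0% = DMSO wells and 100% = marimastat wells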
* = called active by the depositor; x = no result shown.

SMILES	MPTP inh	NR3A LBD binder	SKN-1 block	MT1-MMP act inh	ADAM10 inh	ADAM17 inh	ADAM10 counter	ADAM17 confirm
Cc1ccc(CN2C(=O)[C@H]3Cc4c([nH]c5ccccc45)C(C)(C)N3C2=O)cc1	2	0	6	2	18	12*	18	12*
CN(c1ccc(OCC(=O)OCC(=O)c2c(N)n(C)c(=O)n(C)c2=O)cc1)S(=O)(=O)c1ccc2ccccc2c1	1	-1	-4	8	18	9.3*	23*	10*
Cc1nn(Cc2ccccc2Cl)c(C)c1C(=O)N(C)CC(=O)Nc1cccc(F)c1	-1	0	15	-1	-11	-1	x	x
Cc1cc(-c2ccccc2)n(-c2cc(N/N=C/c3ccccc3O)ncn2)n1	4	4	2	8	3	8.7*	9	7
COc1ccccc1C1=NOC(Cn2c(NCCCO)nc3c2c(=O)n(C)c(=O)n3C)C1 (configuration not stated)	2	0	13	5	-1	-1	x	x
C=C(C)c1cccc(C(C)(C)NC(=O)N2CCCC2)c1	0	-1	-22	6	-3	9.1*	1	1
CC(=O)Nc1ccc(S(=O)(=O)N(C)c2ccc(OCCOc3cccc(C)c3)cc2)cc1	7	2	-11	1	-3	8.7*	26*	14*
COc1ccc(CN(C)C(=O)CNC(=O)c2sc3ccccc3c2Cl)c(OC)c1OC	-1	3	-12	5	-2	-1	x	x
Nc1ccc2c(c1)C/C(=C/c1ccco1)C2=O	2	-4	4	-10	-141	-38	x	x
O=C(O)c1ccc(Cl)c(S(=O)(=O)Nc2ccc(S(=O)(=O)Nc3cccc(Cl)c3)cc2)c1	0	-3	24	0	5	-1	x	x
CCN(CC)S(=O)(=O)c1cccc(C(=O)N/N=C(\C)c2cccs2)c1	-4	0	-4	4	2	1	x	x
Cc1ccc(S(=O)(=O)CNC(=S)c2ccc3ccccc3c2)cc1	2	-1	1	-10	15	9.5*	65*	37*
CC(=O)Nc1nc(-c2ccc(Cl)cc2)nc(C)c1C(C)=O	2	-6	-19	-2	-2	-2	x	x
COc1ccc(OCC(=O)Nc2ccc(NC(=O)c3ccco3)cc2)cc1	0	6	13	-4	6	0	x	x
COc1ccc(S(=O)(=O)N/N=C\c2ccccc2F)cc1	0	0	-8	2	-12	-1	x	x
Cc1cc(C(=O)CSc2nc(N)cc(N)n2)c(C)n1-c1cccc(C(F)(F)F)c1	6	-4	13	3	-1	3	x	x
COc1ccc(NS(=O)(=O)c2cc(OC)ccc2NC(=O)c2cc(C)oc2C)cc1	-4	1	15	4	15	8.8*	3	6
C[C@@H]1CN([C@@H](C)CO)C(=O)CCCn2cc(nn2)CO[C@H]1CN(C)C(=O)Nc1ccc2c(c1)OCO2	x	x	x	x	-20	-3	x	x
Cc1cccc(N=Nc2c(O)[nH]c3ccc(Br)cc23)c1	6	6	20	-7	3	-3	x	x
